Calls of active or inactive are those of the source. The rule behind the calls is not given here.
Assays:
[1] = Inhibition of Plasmodium falciparum ODCase
[2] = species on record: Homo sapiens; assay: Inhibition of human ODCase upto 10 or 20 mM
In short: (§1)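 Enzyme was a truncated C-terminal portion of human UMP synthase, expressed in E. coli BL-21 with the His6 tag removed by thrombin. Stock (60 µM) was incubated overnight at 4 °C. Enzyme plus nucleotide ([…]) in 50 mM Tris pH 7.5, 1 mM DTT was followed by ITC at 37 °C. Started by a 5.7 µL injection of 5 mM OMP (20 µM final). Competitive Ki fit.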

[3] = Inhibition of Methanobacterium thermoautotrophicum ODCase; design: species or system Methanothermobacter thermautotrophicus
[4] = target: T1, Orotidine 5'-phosphate decarboxylase (Saccharomyces cerevisiae S288c, UniProt P03962); assay: Inhibition of yeast ODCase
T1 sequence (P03962 whole entry): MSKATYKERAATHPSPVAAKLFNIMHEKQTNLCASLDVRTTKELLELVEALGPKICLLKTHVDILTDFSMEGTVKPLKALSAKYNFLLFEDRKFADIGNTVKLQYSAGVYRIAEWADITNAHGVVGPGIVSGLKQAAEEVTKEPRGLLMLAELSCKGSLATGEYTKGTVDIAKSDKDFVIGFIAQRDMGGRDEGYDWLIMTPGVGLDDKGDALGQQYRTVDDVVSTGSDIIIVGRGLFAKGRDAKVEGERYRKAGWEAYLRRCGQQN

[5] = Inhibition of human ODCase
[6] = tested on: Plasmodium falciparum; assay: Activity of Plasmodium falciparum ODCase
In short: (§2)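 Run by ITC at 37 °C. ODCase stock (60 µM in 50 mM Tris pH 7.5, 20 mM DTT, 40 mM NaCl) was held overnight at room temperature. Final mixture: 60 nM enzyme in degassed 50 mM Tris pH 7.4, 1 mM DTT, with nucleotide varied 0–20 mM. Started by a single 3.4 µL injection of 5 mM OMP. Competitive analysis by rate-equation fit and double-reciprocal plots.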

[7] = species on record: Homo sapiens; assay: Activity of human ODCase; in short: as §1
[8] = tested on: Methanothermobacter thermautotrophicus; assay: Activity of Methanobacterium thermoautotrophcium ODCase
In short: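 Isothermal titration calorimetry at 55 °C. Enzyme stock (20 µM in 50 mM Tris pH 7.5, 20 mM DTT, 40 mM NaCl) was stabilized overnight at room temperature. Assay: 20 nM ODCase in 50 mM Tris pH 7.5, 1 mM DTT, with fixed nucleotide levels (0–20 mM). Started by a single injection of 5 mM OMP (40 µM final). Competitive Ki from rate fitting, checked by double-reciprocal plots.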

[9] = tested on: Plasmodium falciparum; assay: Inhibition of Plasmodium falciparum ODCase upto 10 or 20 mM; in short: as §2

| Structure (SMILES) | Ki [1] | Ki [3] | Ki [5] | Activity [9] | further results |
| --- | --- | --- | --- | --- | --- |
| Nc1nc2c(ncn2[C@@H]2O[C@H](COP(=O)(O)O)[C@@H](O)[C@H]2O)c(=O)[nH]1 | 2100 µM | 4200 µM |  |  | Activity [2]: inactive |
| O=c1[nH]c(=O)c2ncn([C@@H]3O[C@H](COP(=O)(O)O)[C@@H](O)[C@H]3O)c2[nH]1 | 43 µM | 130 µM | 0.7 µM |  | Ki [4]: 0.4 µM |
| Cc1cn([C@H]2C[C@H](O)[C@@H](COP(=O)(O)O)O2)c(=O)[nH]c1=O | 10000 µM | 3300 µM | 8700 µM |  |  |
| O=C(O)c1cc(=O)[nH]c(=O)n1[C@@H]1O[C@H](COP(=O)(O)O)[C@@H](O)[C@H]1O |  |  |  |  | Km [6]: 1.3 µM; kcat [6]: 6.7 s⁻¹; Km [7]: 1.7 µM; kcat [7]: 8.1 s⁻¹; Km [8]: 4.8 µM; kcat [8]: 20.7 s⁻¹ |
| Nc1ncnc2c1ncn2[C@H]1C[C@H](O)[C@@H](COP(=O)(O)O)O1 |  | > 10000 µM | 7400 µM | inactive |  |
| Nc1ncnc2c1ncn2[C@@H]1O[C@H](COP(=O)(O)O)[C@@H](O)[C@H]1O |  | 3500 µM | 4300 µM | inactive |  |
| O=c1ccn([C@@H]2O[C@H](COP(=O)(O)O)[C@@H](O)[C@H]2O)c(=O)[nH]1 | 210 µM | 330 µM | 220 µM |  |  |
| Nc1ccn([C@@H]2O[C@H](COP(=O)(O)O)[C@@H](O)[C@H]2O)c(=O)n1 |  | 1200 µM | 1400 µM | inactive |  |

— ChEMBL document CHEMBL1140727, “Structural diversity and plasticity associated with nucleotides targeting orotidine monophosphate decarboxylase” (J Med Chem, 2008)
